In data set [1] the target is T1, Voltage-dependent calcium channel subunit alpha-2/delta-1 (Homo sapiens, UniProt P54289). Nature of the data set: Displacement of [3H]-gabapentin from human Cav alpha2delta1 expressed in CHO-K1 cell membranes incubated for 60 mins by scintillation counting method. Also on record: species or system Membrane. Summed up:
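Radioligand binding with [3H]-gabapentin on α2δ-1-enriched membranes from CHO-K1 cells expressing human Cav2.2/β3/α2δ1. Compounds were first screened at 10 μM. Ki was calculated for those giving more than 50% inhibition. Values are mean ± SD of two determinations.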
(In general: In a radioligand displacement assay an active substance lowers the binding of a labelled ligand.)

A further data set has as its target CYP3A4 (Homo sapiens, UniProt P08684). Nature of the data set: Inhibition of recombinant CYP3A4 (unknown origin) using BFC as substrate at 1 uM measured after 30 mins in presence of NADPH generating system by fluorescence assay relative to control. The class given is ADME. The following applies: recombinant CYP3A4, probe BFC. Summed up: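 Recombinant human CYP3A4 incubated with test compound at 1 μM. 7-Benzyloxy-4-trifluoromethylcoumarin (BFC) was the probe substrate, with fluorescence read-out, reported as percent inhibition.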

In the next data set the test system is Mus musculus. The data set can be described thus: Analgesic activity in CD1 mouse model of capsaicin-induced mechanical hypersensitivity assessed as reduction in mechanical hypersensitivity at 20 mg/kg, ip administered 30 mins prior to capsaicin stimulation and measured after 15 mins. It is filed as functional. Also on record: scale not given: the % may be the effect or the level left. The conditions noted are these: time 45 min, 0.75 h. The method, boiled down:
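Male CD1 mice, 8–12 per group, given 20 mg/kg ip alongside vehicle and pregabalin comparator groups. Capsaicin test read out as percentage reduction in capsaicin-induced mechanical hypersensitivity.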

A short description of data set [2]: Induction of motor coordination impairment in CD1 mouse assessed as latency to fall at 20 mg/kg, ip measured upto 180 mins by rotarod test. The class given is organism-based. The conditions noted are these: in vivo, 3 h. The method, boiled down:
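Mice were dosed at 20 mg/kg ip, with vehicle and pregabalin groups run in the same paradigm. Latency to fall from the elevated rotating drum was recorded at 30, 120 and 180 min after administration.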
Background: In the rotarod test animals must keep their balance on a rotating rod.

The target of data set [3] is 5-hydroxytryptamine receptor 1A (Homo sapiens) (UniProt P08908). Nature of the data set: Binding affinity to 5HT1A receptor (unknown origin).
Data set [4] addresses Sodium-dependent serotonin transporter (Homo sapiens) (UniProt P31645). Nature of the data set: Binding affinity to serotonin transporter (unknown origin).
Data set [5] concerns the target Histamine H1 receptor (Homo sapiens) (UniProt P35367). Nature of the data set: Binding affinity to histamine H1 receptor (unknown origin).
A further data set concerns the target Mu-type opioid receptor (Homo sapiens, UniProt P35372). The data set can be described thus: Binding affinity to mu opioid receptor (unknown origin).
In data set [6] the target is Alpha-2A adrenergic receptor (Homo sapiens) (UniProt P08913). The data set can be described thus: Binding affinity to alpha2A receptor (unknown origin).
The target in data set [7] is Sodium-dependent noradrenaline transporter (Homo sapiens) (UniProt P23975). The data set can be described thus: Binding affinity to norepinephrine transporter (unknown origin).
In data set [8] the target is Delta-type opioid receptor (Homo sapiens) (UniProt P41143). The data set can be described thus: Binding affinity to delta opioid receptor (unknown origin).
In data set [9] the target is 5-hydroxytryptamine receptor 2B (Homo sapiens) (UniProt P41595). The data set can be described thus: Binding affinity to 5HT2B receptor (unknown origin).
Data set [10] deals with Sodium-dependent dopamine transporter (Homo sapiens) (UniProt Q01959). The data set can be described thus: Binding affinity to dopamine transporter (unknown origin).
The target in data set [11] is Sigma non-opioid intracellular receptor 1 (Homo sapiens) (UniProt Q99720). Nature of the data set: Binding affinity to sigma 1 receptor (unknown origin).
Data set [12] deals with Kappa-type opioid receptor (Homo sapiens) (UniProt P41145). Nature of the data set: Binding affinity to kappa opioid receptor (unknown origin).
Data set [13] addresses Alpha-1A adrenergic receptor (Homo sapiens) (UniProt P35348). The data set can be described thus: Binding affinity to alpha1A receptor (unknown origin).
Data set [14] deals with T1, Voltage-dependent calcium channel subunit alpha-2/delta-1. The data set can be described thus: Displacement of [3H]-gabapentin from human Cav alpha2delta1 expressed in CHO-K1 cell membranes at 10 uM incubated for 60 mins by scintillation counting method relative to control. The following applies: Membrane. Summed up:
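Human α2δ-1-enriched membranes from CHO-K1 cells stably expressing human Cav2.2/β3/α2δ1. Test compound at 10 μM competes with [3H]-gabapentin radioligand, and percent inhibition of specific binding is recorded. Compounds exceeding 50% inhibition go on to Ki determination, with Ki values given as the mean of two determinations.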

SMILES strings stand for the structures. Activity calls are given as the source filed them. No cut-off for these calls is given here. Some results are limits rather than exact numbers.

Sequence of CYP3A4 (P08684 whole entry): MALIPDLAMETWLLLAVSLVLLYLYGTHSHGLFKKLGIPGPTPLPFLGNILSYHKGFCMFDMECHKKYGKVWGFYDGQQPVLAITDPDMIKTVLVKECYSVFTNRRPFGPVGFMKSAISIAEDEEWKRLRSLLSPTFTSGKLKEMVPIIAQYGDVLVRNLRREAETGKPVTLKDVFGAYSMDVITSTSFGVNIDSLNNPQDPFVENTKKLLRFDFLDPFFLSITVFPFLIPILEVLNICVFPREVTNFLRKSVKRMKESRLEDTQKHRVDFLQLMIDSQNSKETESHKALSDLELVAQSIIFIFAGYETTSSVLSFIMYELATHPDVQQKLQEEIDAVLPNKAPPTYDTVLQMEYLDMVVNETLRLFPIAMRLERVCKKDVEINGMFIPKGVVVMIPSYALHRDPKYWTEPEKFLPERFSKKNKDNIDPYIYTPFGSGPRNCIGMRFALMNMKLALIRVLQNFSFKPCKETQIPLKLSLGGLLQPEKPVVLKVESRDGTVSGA
T1 sequence (P54289 25-956 limits assumed): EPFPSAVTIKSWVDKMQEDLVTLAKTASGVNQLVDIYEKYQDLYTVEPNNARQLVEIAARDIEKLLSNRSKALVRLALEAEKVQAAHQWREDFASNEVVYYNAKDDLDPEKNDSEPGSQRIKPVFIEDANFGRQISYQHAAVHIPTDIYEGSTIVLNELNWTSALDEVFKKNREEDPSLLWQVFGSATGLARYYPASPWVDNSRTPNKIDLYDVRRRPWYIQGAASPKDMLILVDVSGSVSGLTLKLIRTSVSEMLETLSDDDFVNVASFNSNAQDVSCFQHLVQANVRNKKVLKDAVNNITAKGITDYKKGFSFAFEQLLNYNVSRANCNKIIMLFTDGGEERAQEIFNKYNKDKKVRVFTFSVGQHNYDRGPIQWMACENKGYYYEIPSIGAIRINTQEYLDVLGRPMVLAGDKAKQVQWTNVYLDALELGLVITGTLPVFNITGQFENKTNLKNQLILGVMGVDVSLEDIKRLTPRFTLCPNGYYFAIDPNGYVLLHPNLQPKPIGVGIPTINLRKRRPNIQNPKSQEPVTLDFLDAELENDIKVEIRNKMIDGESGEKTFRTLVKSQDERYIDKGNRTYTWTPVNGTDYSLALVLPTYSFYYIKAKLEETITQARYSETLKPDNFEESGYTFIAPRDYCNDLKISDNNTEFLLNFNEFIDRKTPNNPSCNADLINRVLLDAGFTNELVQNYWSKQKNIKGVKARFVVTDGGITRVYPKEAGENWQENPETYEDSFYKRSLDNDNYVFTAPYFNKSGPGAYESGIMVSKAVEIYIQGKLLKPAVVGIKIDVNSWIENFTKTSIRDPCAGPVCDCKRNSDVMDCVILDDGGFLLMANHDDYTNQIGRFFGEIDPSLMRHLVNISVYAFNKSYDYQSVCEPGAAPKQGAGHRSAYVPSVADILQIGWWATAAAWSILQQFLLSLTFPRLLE
T1 sequence (P54289 957-1103 limits assumed): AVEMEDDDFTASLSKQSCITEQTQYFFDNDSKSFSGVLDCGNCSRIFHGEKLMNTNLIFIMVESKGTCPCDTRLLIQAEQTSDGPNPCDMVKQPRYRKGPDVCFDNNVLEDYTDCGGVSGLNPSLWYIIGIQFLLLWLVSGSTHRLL
Sequence of Sodium-dependent dopamine transporter (Homo sapiens) (Q01959 whole entry): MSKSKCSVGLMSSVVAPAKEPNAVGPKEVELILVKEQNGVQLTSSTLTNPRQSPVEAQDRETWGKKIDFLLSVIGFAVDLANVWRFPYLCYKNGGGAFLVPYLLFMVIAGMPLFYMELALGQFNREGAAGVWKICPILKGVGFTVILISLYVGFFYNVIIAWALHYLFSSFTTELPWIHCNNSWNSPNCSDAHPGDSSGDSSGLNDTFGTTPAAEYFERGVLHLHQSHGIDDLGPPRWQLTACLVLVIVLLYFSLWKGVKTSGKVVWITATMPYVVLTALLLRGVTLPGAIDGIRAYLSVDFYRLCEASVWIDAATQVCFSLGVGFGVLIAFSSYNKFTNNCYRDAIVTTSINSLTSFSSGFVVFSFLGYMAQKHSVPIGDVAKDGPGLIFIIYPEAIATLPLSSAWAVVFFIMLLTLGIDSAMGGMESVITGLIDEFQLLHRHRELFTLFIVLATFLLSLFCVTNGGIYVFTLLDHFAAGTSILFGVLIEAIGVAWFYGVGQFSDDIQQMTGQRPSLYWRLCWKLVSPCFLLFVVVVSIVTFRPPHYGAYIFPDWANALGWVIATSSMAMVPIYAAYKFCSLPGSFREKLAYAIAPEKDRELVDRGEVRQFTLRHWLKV
Sequence of Delta-type opioid receptor (Homo sapiens) (P41143 whole entry): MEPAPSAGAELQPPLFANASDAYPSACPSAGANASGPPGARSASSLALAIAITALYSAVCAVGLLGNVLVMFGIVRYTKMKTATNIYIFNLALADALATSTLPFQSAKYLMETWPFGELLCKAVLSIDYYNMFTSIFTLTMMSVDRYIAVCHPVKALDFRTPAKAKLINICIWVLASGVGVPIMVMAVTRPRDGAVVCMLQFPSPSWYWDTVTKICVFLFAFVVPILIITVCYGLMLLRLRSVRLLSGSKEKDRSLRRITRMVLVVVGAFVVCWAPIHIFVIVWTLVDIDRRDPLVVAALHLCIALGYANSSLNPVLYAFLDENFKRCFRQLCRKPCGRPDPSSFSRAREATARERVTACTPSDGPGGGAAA
Sequence of 5-hydroxytryptamine receptor 1A (Homo sapiens) (P08908 whole entry): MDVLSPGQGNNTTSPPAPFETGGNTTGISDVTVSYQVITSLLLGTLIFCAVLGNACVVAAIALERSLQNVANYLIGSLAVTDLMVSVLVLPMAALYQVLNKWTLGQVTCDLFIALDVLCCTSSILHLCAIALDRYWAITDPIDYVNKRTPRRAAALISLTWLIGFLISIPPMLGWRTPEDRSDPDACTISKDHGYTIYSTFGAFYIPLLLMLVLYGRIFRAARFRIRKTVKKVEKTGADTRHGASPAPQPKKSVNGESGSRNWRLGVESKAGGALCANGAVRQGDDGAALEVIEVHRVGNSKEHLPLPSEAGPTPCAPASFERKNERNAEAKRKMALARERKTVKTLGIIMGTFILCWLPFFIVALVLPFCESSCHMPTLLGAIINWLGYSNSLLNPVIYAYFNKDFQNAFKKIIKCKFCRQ
Sequence of Sodium-dependent noradrenaline transporter (Homo sapiens) (P23975 whole entry): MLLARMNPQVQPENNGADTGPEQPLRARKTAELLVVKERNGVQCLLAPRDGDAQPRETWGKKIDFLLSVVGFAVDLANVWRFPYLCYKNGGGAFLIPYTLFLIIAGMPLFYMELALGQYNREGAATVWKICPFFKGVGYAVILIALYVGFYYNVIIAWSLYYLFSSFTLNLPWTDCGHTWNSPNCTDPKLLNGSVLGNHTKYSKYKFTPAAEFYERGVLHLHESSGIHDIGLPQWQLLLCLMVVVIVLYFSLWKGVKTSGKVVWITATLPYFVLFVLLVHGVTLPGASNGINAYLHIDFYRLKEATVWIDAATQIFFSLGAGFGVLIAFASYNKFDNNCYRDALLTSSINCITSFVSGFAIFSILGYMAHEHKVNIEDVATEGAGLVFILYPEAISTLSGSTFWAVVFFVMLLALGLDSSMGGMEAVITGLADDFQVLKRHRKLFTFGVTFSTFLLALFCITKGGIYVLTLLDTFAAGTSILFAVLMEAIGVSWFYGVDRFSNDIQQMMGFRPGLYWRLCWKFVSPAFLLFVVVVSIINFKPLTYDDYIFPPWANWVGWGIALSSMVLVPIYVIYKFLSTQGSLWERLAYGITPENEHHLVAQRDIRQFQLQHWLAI
Sequence of Alpha-1A adrenergic receptor (Homo sapiens) (P35348 whole entry): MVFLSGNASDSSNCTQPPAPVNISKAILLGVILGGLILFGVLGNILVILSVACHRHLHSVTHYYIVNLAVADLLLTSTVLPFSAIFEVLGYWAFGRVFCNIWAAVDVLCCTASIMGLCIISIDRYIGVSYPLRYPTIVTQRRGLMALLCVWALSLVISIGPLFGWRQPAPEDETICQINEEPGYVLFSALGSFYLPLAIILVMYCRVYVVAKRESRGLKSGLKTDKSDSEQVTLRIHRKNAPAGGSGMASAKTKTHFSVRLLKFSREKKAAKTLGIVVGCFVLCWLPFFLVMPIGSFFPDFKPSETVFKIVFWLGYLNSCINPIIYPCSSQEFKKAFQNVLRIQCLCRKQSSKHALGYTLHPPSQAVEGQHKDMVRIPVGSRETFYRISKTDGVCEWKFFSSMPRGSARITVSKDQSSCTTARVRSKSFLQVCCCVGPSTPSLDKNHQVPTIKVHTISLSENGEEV
Sequence of Histamine H1 receptor (Homo sapiens) (P35367 whole entry): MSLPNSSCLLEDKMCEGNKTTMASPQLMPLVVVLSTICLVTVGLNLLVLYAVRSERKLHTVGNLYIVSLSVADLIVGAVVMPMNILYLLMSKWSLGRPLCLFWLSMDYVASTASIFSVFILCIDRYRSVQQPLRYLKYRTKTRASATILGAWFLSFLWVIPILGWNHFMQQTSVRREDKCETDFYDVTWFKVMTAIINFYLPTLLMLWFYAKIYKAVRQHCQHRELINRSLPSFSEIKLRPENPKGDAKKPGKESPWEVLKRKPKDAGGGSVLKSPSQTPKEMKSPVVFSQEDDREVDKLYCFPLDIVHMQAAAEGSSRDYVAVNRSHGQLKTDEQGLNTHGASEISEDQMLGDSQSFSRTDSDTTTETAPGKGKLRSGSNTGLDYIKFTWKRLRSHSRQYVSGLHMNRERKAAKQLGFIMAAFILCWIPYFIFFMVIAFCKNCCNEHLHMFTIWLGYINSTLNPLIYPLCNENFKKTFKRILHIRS
Sequence of Mu-type opioid receptor (P35372 whole entry): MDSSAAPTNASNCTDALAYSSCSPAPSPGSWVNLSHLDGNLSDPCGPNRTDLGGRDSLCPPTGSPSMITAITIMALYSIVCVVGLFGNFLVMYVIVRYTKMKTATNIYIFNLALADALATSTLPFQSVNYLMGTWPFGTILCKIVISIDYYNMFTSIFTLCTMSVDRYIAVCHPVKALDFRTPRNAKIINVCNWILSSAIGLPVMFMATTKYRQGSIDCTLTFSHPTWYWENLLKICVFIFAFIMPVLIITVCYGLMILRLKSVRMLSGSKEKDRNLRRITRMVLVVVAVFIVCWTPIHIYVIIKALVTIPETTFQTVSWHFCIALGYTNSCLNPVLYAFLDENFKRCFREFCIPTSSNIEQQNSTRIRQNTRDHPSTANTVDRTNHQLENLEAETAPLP

Usually Ki stands for a measure of affinity in units of concentration, obtained from inhibition or displacement. By inhibition is commonly meant how much of the control response was suppressed. With `CCCC(c1nc2ccccc2c(=O)n1Cc1ccccc1)N1C[C@@H](C)N[C@@H](C)C1` (stereo not given in full), in data set [1], the Ki is 4.82 µM. Moreover, the inhibition at 0.5 h, 1 µM at CYP3A4 was 98%.
The corresponding values for `CCC[C@H](c1nc2ccc(Br)cc2c(=O)n1CC)N1C[C@@H](C)N[C@@H](C)C1` are 0.008 µM and 94%.
For the compound `CC(C)C[C@H](CN)CC(=O)O` [PREGABALIN], the Activity in the data set on Mus musculus is reported as 34%; in [2], “Toxic”. The inhibition at 0.5 h, 1 µM on CYP3A4 came to 43%.
As to `CCC(c1nc2ccccc2c(=O)n1CCOC)N1C[C@@H](C)N[C@@H](C)C1` (stereo not given in full), in data set [1], the Ki worked out at 0.761 µM. Besides, the inhibition at 0.5 h, 1 µM on CYP3A4 is 86%.
For the compound `CCC[C@H](c1nc2ccc(Br)cc2c(=O)n1CC)N1CCN[C@@H](C)C1`, the result in data set [3], in [4], in data set [5], in data set [6], in [7] and in data set [8] was Active. The result in data set [9], in data set [10], in [11], in data set [12] and in data set [13] was Active. The Ki on Mu-type opioid receptor came to 0.157 µM; in data set [1], 0.091 µM. Moreover, the inhibition at 0.5 h, 1 µM at CYP3A4 is 73%.
As to `CCCC(c1nc2ccccc2c(=O)n1CCOC)N1C[C@@H](C)N[C@@H](C)C1` (stereo not given in full), the Ki in data set [1] came out at 0.241 µM. In addition, the inhibition at 0.5 h, 1 µM on CYP3A4 amounted to 94%.
On to `CCCC(c1nc2ccc(C#N)cc2c(=O)n1CC)N1C[C@@H](C)N[C@@H](C)C1` (stereo not given in full), for which the Ki in data set [1] turned out to be 0.288 µM. For the same compound, the inhibition at 0.5 h, 1 µM at CYP3A4 was 70%.
On the same counts, the results for `CCC[C@H](c1nc2ccc(Br)cc2c(=O)n1CC)N1CCN[C@@H](CC)C1` are 0.123 µM and 97%.
Take `CCC(c1nc2ccccc2c(=O)n1CCCOC)N1C[C@@H](C)N[C@@H](C)C1` (stereo not given in full): in data set [1], the Ki is more than 10 µM. Also, in data set [14], the inhibition was less than 50%.
`CCCCC(c1nc2ccccc2c(=O)n1CCOC)N1C[C@@H](C)N[C@@H](C)C1` (stereo not given in full): the Ki in data set [1] amounted to 1.34 µM. The inhibition at 0.5 h, 1 µM at CYP3A4 stood at 97%.
On the same counts, the results for `CCCC(c1nc2ccc(Br)cc2c(=O)n1CC)N1CCNCC1` (stereo not given) are 0.076 µM and 65%.
The corresponding values for `CCCC(c1nc2ccc(-c3ccncc3)cc2c(=O)n1CC)N1C[C@@H](C)N[C@@H](C)C1` (stereo not given in full) are 0.038 µM and 92%.
For `CCCC(c1nc2ccc(Br)cc2c(=O)n1CC)N1C[C@@H](C)N[C@@H](C)C1` (stereo not given in full), the inhibition constant Ki in data set [1] came to 0.016 µM. Further, on CYP3A4, the inhibition at 0.5 h, 1 µM amounted to 95%.
On the same counts, the results for `COCCn1c(C(C)N2CCNCC2)nc2ccccc2c1=O` (stereo not given) are 4.9 µM and 0%.
On the same counts, the results for `CCCC(c1nc2ccccc2c(=O)n1CCOC)N1CCNCC1` (stereo not given) are 0.638 µM and 67%.
On the same counts, the results for `CCCC(c1nc2ccc(Br)cc2c(=O)n1CC)N1CCC(NC)CC1` (stereo not given) are 0.436 µM and 83%.
With `CCCC(c1nc2cccc(Br)c2c(=O)n1CC)N1C[C@@H](C)N[C@@H](C)C1` (stereo not given in full), the Ki in data set [1] amounted to 0.066 µM. The inhibition at 0.5 h, 1 µM on CYP3A4 amounted to 95%.
On the same counts, the results for `CCC[C@@H](c1nc2ccncc2c(=O)n1CC)N1CCN[C@H](C)C1` are more than 1 µM and 15%.
Turning to `CCC[C@H](c1nc2ccc(Br)cc2c(=O)n1CC)N1CCNC(C)(C)C1`, in data set [1], the Ki amounted to 1.58 µM. The inhibition at 0.5 h, 1 µM at CYP3A4 was found to be 72%.
For `CCCC(c1nc2ccccc2c(=O)n1Cc1ccco1)N1C[C@@H](C)N[C@@H](C)C1` (stereo not given in full), the Ki in data set [1] was 0.23 µM. Further, the inhibition at 0.5 h, 1 µM on CYP3A4 came to 99%.
Take `CCCC(c1nc2ccccc2c(=O)n1CC)N1C[C@@H](C)N[C@@H](C)C1` (stereo not given in full): the Ki in data set [1] turned out to be 0.036 µM. On CYP3A4, the inhibition at 0.5 h, 1 µM was 85%.
On to `CCC[C@@H](c1nc2ccc(Br)cc2c(=O)n1CC)N1CCN[C@H](C)C1`, for which, in data set [1], the Ki is more than 1 µM. Moreover, the inhibition at 0.5 h, 1 µM at CYP3A4 was found to be 21%.
Take `CCCC(c1nc2cc(-c3ccncc3)ccc2c(=O)n1CC)N1C[C@@H](C)N[C@@H](C)C1` (stereo not given in full): the inhibition constant (Ki) in data set [1] came to 0.018 µM. Moreover, the inhibition at 0.5 h, 1 µM on CYP3A4 was 97%.
The corresponding values for `CCCC(c1nc2cc(Br)ccc2c(=O)n1CC)N1C[C@@H](C)N[C@@H](C)C1` (stereo not given in full) are 0.015 µM and 97%.
On to `CCC[C@H](c1nc2ccc(Br)cc2c(=O)n1CC)N1CCN[C@H](C)C1`, for which the result (in data set [3]; in data set [4]; in [5]; at Mu-type opioid receptor; in data set [6]; in data set [7]) was Active. For the same compound, the result in data set [8], in [9], in [10], in [11], in data set [12] and in data set [13] was Active. Moreover, the Ki in data set [1] worked out at 0.016 µM. Also, the inhibition at 0.5 h, 1 µM at CYP3A4 was 51%.
`COCCn1c(C(CC2CC2)N2C[C@@H](C)N[C@@H](C)C2)nc2ccccc2c1=O` (stereo not given in full): in data set [1], the Ki amounted to 0.413 µM. Moreover, at CYP3A4, the inhibition at 0.5 h, 1 µM was determined as 94%.
On to `CCCC(c1nc2c(Br)cccc2c(=O)n1CC)N1C[C@@H](C)N[C@@H](C)C1` (stereo not given in full), for which the Ki in [1] was more than 1 µM.
Take `CCCC(c1nc2ccccc2c(=O)n1C)N1C[C@@H](C)N[C@@H](C)C1` (stereo not given in full): the inhibitory constant (Ki) in [1] was 0.073 µM. For the same compound, the inhibition at 0.5 h, 1 µM at CYP3A4 worked out at 80%.
On the same counts, the results for `CCC[C@@H](c1nc2ccncc2c(=O)n1CC)N1CCN[C@@H](C)C1` are more than 1 µM and 44%.
The corresponding values for `CCC[C@@H](c1nc2ccc(Br)cc2c(=O)n1CC)N1CCN[C@@H](C)C1` are 0.479 µM and 33%.
Take `COCCn1c(CN2CCNCC2)nc2ccccc2c1=O`: the Ki in data set [1] was more than 10 µM. The inhibition in data set [14] is less than 50%. Besides, the inhibition at 0.5 h, 1 µM on CYP3A4 stood at 6%.
As for `CCC[C@H](c1nc2ccncc2c(=O)n1CC)N1CCN[C@@H](C)C1`, the inhibition constant (Ki) in [1] was found to be 0.027 µM. Also, the inhibition at 0.5 h, 1 µM on CYP3A4 was found to be 56%.
On the same counts, the results for `CCC[C@@H](c1nc2ccc(Br)cc2c(=O)n1CC)N1C[C@@H](C)N[C@@H](C)C1` are 2.9 µM and 88%.
The corresponding values for `CCCC(c1nc2ccc(NCC)cc2c(=O)n1CC)N1C[C@@H](C)N[C@@H](C)C1` (stereo not given in full) are 0.044 µM and 69%.
Take `CCC(c1nc2ccccc2c(=O)n1CCOC)N1CCNCC1` (stereo not given): the Ki in data set [1] amounted to 1.81 µM. For the same compound, at CYP3A4, the inhibition at 0.5 h, 1 µM worked out at 37%.

Source of the values: ChEMBL document CHEMBL4823330, “Piperazinyl Bicyclic Derivatives as Selective Ligands of the α2δ-1 Subunit of Voltage-Gated Calcium Channels” (ACS Med Chem Lett, 2021).
